High-throughput results (PubChem BioAssay)
Compounds with a hit are over-represented: about 0.72% of the library has one in this group of screens.
mIAP inh: inhibitors of mouse IAP, primary screen, biochemical, luminescence, uHTS. purified mouse IAP, CDP-Star luminescence, 30 min. intestinal alkaline phosphatase [Mus musculus]. 330,000 tested, 0.2% active. inhibition, % at 10 µM;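 active = inhibition of at least 40% at 10 µM in the primary screen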;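 note: plate controls were DMSO with enzyme for no effect and no enzyme wells for full effect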
mIAP act: activators of mouse IAP, primary screen, biochemical, luminescence, uHTS; intestinal alkaline phosphatase [Mus musculus]; muIAP, CDP-Star luminescence, 30 min; hits give high values; 1 = vehicle-only enzyme signal, 0 = enzyme-free wells; activation factor at 10 µM; 330,000 tested, 0.24% active; AID 2805, 2010;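 active = activation factor of at least 2 at 20 µM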
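System: Mouse IAP enzyme | Also added: CDP-Star substrate | Dosing: Compounds dispensed in DMSO | Schedule: 30 min enzyme-substrate-compound incubation at room temperature | Technique: Chemiluminescence readout | Control set: DMSO-only wells and no-enzyme negative control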
bIAP inhibitor: bovine intestinal alkaline phosphatase inhibitors, primary screen, selectivity assay for TNAP inhibitor project, biochemical, bovine IAP, CDP-star luminescence; purified bovine IAP, 30 min; alkaline phosphatase, intestinal [Bos taurus]; inhibition, % at 20 µM; 190,000 tested, under 10 active;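 active = over 50% inhibition of intestinal alkaline phosphatase at 20 µM in the single-dose screen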
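test system = bovine IAP enzyme | medium = DEA buffer 100 mM, pH 9.8, with MgCl2 1.0 mM, ZnCl2 0.02 mM | detection = luminescence | dosing = single compound dose of 20 µM, 2% DMSO final | incubation = 30 min reaction at room temperature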
bIAP activator: bovine intestinal alkaline phosphatase activators, primary screen, biochemical, bovine IAP, CDP-star luminescence. alkaline phosphatase, intestinal [Bos taurus]. purified bovine IAP, 30 min; hits give high values; fold of DMSO-control signal, blank-subtracted. activation factor at 20 µM. 200,000 tested, 0.17% active. AID 1016, 2008;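 active = activation factor of 2 or more at 20 µM, a signal rise over negative controls twice the positive control's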
hIAP block: human IAP inhibitors, primary screen, biochemical, luminescence, uHTS; Intestinal-type alkaline phosphatase (Homo sapiens), P09923; purified IAP, CDP-Star luminescence, 30 min; inhibition, % at 10 µM; 330,000 tested, 0.12% active; AID 2544, 2010;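 active = inhibition reaching a set limit with compound at 10 µM in the primary screen, cut at about 35% in these data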;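 note: plate controls were DMSO wells with enzyme for no effect and no-enzyme buffer wells for full effect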
Target sequence (P09923 whole entry, looked up): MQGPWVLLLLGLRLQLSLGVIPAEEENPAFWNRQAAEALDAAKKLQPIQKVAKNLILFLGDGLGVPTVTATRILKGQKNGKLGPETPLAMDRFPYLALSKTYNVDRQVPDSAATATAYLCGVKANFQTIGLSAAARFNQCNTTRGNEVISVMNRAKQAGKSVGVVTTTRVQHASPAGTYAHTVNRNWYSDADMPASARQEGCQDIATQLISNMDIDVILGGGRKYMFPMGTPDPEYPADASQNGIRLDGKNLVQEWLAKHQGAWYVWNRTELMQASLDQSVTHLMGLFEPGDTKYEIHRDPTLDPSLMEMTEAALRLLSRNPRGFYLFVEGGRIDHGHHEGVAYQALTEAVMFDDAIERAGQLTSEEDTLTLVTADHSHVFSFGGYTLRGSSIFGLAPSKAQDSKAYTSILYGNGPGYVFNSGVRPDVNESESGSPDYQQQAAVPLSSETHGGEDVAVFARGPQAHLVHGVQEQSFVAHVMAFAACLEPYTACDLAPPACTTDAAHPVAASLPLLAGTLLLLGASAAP
hIAP activ: human IAP activators, primary screen, biochemical, luminescence, uHTS | purified human IAP, CDP-Star luminescence, 30 min; hits give high values; 1 = vehicle-only enzyme, 0 = enzyme-free background | 330,000 tested, 0.16% active | AID 2524, 2010 | activation factor at 10 µM;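 active = activation factor of the enzyme at least 2-fold when tested at 20 µM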
mIAP inh confirm: inhibitors of mouse IAP, confirmation, biochemical, luminescence, single concentration. shares compounds with mIAP inh. purified mouse IAP, CDP-Star luminescence, 30 min. inhibition, % at 10 µM. 11,000 tested, 4.7% active. AID 434971, 2010;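 active = inhibition of at least 40% at 10 µM in either of the two replicates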;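 note: plate controls were DMSO wells with enzyme for no effect and buffer wells lacking enzyme for full effect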
* hit, by the source's call; / = no result shown.

SMILES	mIAP inh	mIAP act	bIAP inhibitor	bIAP activator	hIAP block	hIAP activ	mIAP inh confirm
NS(=O)(=O)c1ccc(-c2ccc(/C=C3\SC(=S)N(C4CCS(=O)(=O)C4)C3=O)o2)cc1 (centres undefined)	80*	0.2	/	/	-3	1	87*
CCCCCOc1ccc(C(=O)CCC(=O)NNC(=O)c2ccncc2)cc1	-178	2.8*	/	/	-82	1.8	-252
CCC1=NN2C(=N)/C(=C\c3ccc(SCc4ccco4)o3)C(=O)N=C2S1	74*	0.26	13	0.9	17	0.83	72*
Cc1ccc(C(=O)NNC(=O)c2csc(N3CCOCC3)n2)o1	13	0.87	/	/	-90	1.9	/
CCCCOCCCNC(=S)Nc1ccc(S(=O)(=O)N2CCOCC2)cc1	-29	1.3	/	/	-12	1.1	/
O=C(Nc1ccc2c(c1)N(Cc1ccccc1)C(=O)c1ccccc1S2)NC1CC1	-174	2.7*	-49	1.5	7	0.93	-145
COc1ccccc1S(=O)(=O)NCc1ccc(C(=O)NC(C)c2ccccn2)cc1 (centres undefined)	17	0.83	/	/	-4	1	/
Cc1ccc(SCc2nc3ccccc3n2CC(=O)Nc2c(C)cccc2C)cc1	-75	1.8	-38	1.4	13	0.87	/
CC(=O)Nc1ccc(Nc2ncnc3c2cnn3-c2ccccc2)cc1	8	0.92	-4	1	6	0.94	/
O=C(Nc1nc(-c2ccco2)c(-c2ccco2)s1)c1ccc(F)cc1F	51*	0.49	/	/	8	0.92	60*
Cn1cnnc1SCC(=O)Nc1sc2c(c1C(N)=O)CCC2	57*	0.43	1	1	14	0.86	54*
NS(=O)(=O)c1ccc(NC(=S)NC(=O)/C=C/c2ccco2)cc1	91*	0.092	9	0.9	4	0.96	77*
Fc1ccc(-c2csc(NC(=S)Nc3ccccc3)n2)cc1	14	0.86	/	/	10	0.9	/
O=C(NCCN1CCCCC1)Nc1ccc(F)c(Cl)c1	-14	1.1	10	0.9	10	0.9	/
OC[C@@H]1[C@@H](c2ccc(Cl)cc2)C(c2cccc(Cl)c2)=NN1c1ccccc1	-133	2.3*	/	/	/	/	-120
O=C(O)C1Nc2c(O)cc(Cl)c([N+](=O)[O-])c2C2C=CCC12 (centres undefined)	75*	0.25	17	0.8	-10	1.1	79*
O=C(NCc1ccc2c(c1)CCO2)Nc1cccc(C(F)(F)F)c1	-278	3.8*	/	/	9	0.91	-144
Cc1ccc2cc(NC(=O)c3ccccc3)ccc2n1	4	0.96	/	/	5	0.95	/
NC1=NC2(CCCCC2)N=C(Nc2ccc(F)cc2F)N1	1	0.99	-26	1.3	12	0.88	/
O=C(O)c1ccc2nc(-c3ccco3)c(-c3ccco3)nc2c1	48*	0.52	-25	1.3	-11	1.1	66*
CN1C(=O)COc2ccc(C(=O)c3ccccc3C(=O)O)cc21	13	0.87	-4	1	9	0.91	/
O=C1C=C(c2cccnc2)CCC1	6	0.94	/	/	0	1	/
C#CCOCCOCCOCCNc1nc(N2CCN(C(=O)CCCCCCCCCCNC(=O)Cn3cc(CCCCCN)nn3)CC2)nc(N2CCN(C(=O)CCCCCCCCCCNC(=O)[C@@H]([C@H](C)O)n3cc(C)nn3)CC2)n1	-35	1.3	/	/	2	0.98	/
Cc1cc2nc3ccc(N(C)C)cc3nc2cc1N	57*	0.43	/	/	-2	1	65*
Cn1cc(CC(=O)NCCCN2CCOCC2)c2ccccc21	1	0.99	0	1	-7	1.1	/
